In the library only some 2.3% were active in any assay of this set; here they are far more common.
PAFAH1B2 inh: inhibitors of human PAFAH1B2 | P68402 | recombinant PAFAH1B2, FP-rhodamine activity probe, fluorescence polarization | inhibition, % at 3.39 µM | 340,000 tested, 1.2% active;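 active means inhibition above the mean of all tested compounds plus 3 SD, cut at about 24% in these data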;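 further: 0% = enzyme with DMSO and 100% = wells lacking PAFAH1B2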
Target sequence (P68402 whole entry, looked up): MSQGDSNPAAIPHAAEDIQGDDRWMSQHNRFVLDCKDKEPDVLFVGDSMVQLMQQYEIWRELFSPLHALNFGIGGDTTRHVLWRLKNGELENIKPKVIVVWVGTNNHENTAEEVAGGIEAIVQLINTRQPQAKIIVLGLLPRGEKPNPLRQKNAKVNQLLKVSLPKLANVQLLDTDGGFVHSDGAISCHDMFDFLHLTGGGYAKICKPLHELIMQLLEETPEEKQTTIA
PAFAH2 inh: PAFAH2 (human) inhibition; recombinant PAFAH2, FP-rhodamine activity probe, fluorescence polarization; inhibition, % at 3.39 µM; 340,000 tested, 0.99% active; AID 492956;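 active means inhibition above the mean over all tested compounds plus 3 SD, cut at about 30% in these data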;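 further: inhibitors block probe labeling of enzyme so polarization drops; 0% = enzyme with DMSO and 100% = wells lacking PAFAH2 protein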
TDP2 absorb: blocks human TDP2 phosphodiesterase activity. recombinant TDP2, T5PNP hydrolysis, p-nitrophenol absorbance 415 nm. AID 720702. O95551. 370,000 tested, 0.34% active. inhibition, % at 12.8 µM;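 active means inhibition above the mean of all tested compounds plus 3 SD, set per campaign, cut at about 25% in these data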;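 further: 0% = DMSO with enzyme and 100% = buffer with substrate but no TDP2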
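Assay system: Recombinant human TDP2 | Quantity: 120 nM TDP2 per well | Incubation: 2 h at 37 °C | Signal: Epi absorbance | Evaluation: Percent inhibition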
Apaf1 inhib: human Apaf-1 inhibition | O14727 | reconstituted apoptosome caspase-3 activity, DEVD-Rh110 fluorescence | inhibition, % at 20 µM | 330,000 tested, 0.71% active | AID 489030; active means inhibition of at least 40% at 20 µM;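 further: plate controls were DMSO wells for no effect and DEVD-CHO caspase inhibitor wells for full effect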
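System – cell-free apoptosome with Apaf-1, procaspase-3 and caspase-9 · Buffer or medium – pH 7.5 Hepes buffer with CHAPS, BSA, DTT · Also added – cytochrome c with DEVD-Rh110 · Times – 30 min compound preincubation, 50 min activation, room temperature · Technique – Rh110 fluorescence intensity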
PAFAH1B3 FP inh: blocks human PAF acetylhydrolase 1B catalytic subunit 3 | Q15102 | recombinant PAFAH1B3, FP-rhodamine probe, fluorescence polarization | inhibition, % at 3.39 µM | 340,000 tested, 0.28% active;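 active means inhibition above the screen-wide average of all tested compounds plus 3 SD, cut at about 25% in these data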;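 further: 0% = enzyme with DMSO only and 100% = wells lacking PAFAH1B3 protein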
Target sequence (Q15102 whole entry, looked up): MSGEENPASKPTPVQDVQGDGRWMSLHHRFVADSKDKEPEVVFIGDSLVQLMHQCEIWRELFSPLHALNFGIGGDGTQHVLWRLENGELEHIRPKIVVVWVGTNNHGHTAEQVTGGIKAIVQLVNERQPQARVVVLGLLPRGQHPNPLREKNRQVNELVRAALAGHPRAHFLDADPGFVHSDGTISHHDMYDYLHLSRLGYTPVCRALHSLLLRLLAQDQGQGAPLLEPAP
Apaf-1 inh conf: confirmation of Apaf-1 inhibitors; shares compounds with Apaf1 inhib; reconstituted apoptosome, caspase-3 DEVD-Rh110 fluorescence; inhibition, % at 20 µM; 1,800 tested, 25% active;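 active means mean inhibition of at least 40% at 20 µM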;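 further: plate controls were DMSO wells for no effect and DEVD-CHO caspase inhibitor control wells for full effect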
Rh110 interf inh: Rh110 signal interference in Apaf-1 inhibitor counter-screen | activation (fluorescence interference), % at 20 µM | shares compounds with Apaf1 inhib | 1,800 tested, under 10 active | Rh110 fluorescence interference, quenched caspase reaction | AID 504615;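 active means signal rise of 40% or more at 20 µM, treated as a fluorescence artifact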
Fluor interf inh: counter-screen for Apaf-1 inhibitors: fluorescence interference, dose response. 460 tested, under 10 active. IC50, µM. shares compounds with Apaf1 inhib. AID 588538. fluorescence interference counterscreen, Apaf-1 assay format; call rule not given here
An asterisk follows results filed as active; . = no result shown.

SMILES	PAFAH1B2 inh	PAFAH2 inh	TDP2 absorb	Apaf1 inhib	PAFAH1B3 FP inh	Apaf-1 inh conf	Rh110 interf inh	others
C/C(N)=C(/C#N)C(=O)COC(=O)CCS(=O)(=O)c1ccccc1	1.7	-3.1	2.9	-6.2	15.4	.	.
Clc1ccc(-n2c(Cc3cccs3)nnc2SC/C=C/c2ccccc2)cc1	.	.	-0.2	.	.	.	.
COc1cccc(NC(=O)Nc2nc3ncccn3c2-c2ccc(C)cc2)c1	.	.	3.2	.	.	.	.
O=C(CN1CCc2cc3c(cc2C1)OCCCO3)Nc1cccc([N+](=O)[O-])c1	5.9	2.9	-6.1	43.3*	8.1	24.7	-7.2
CC(C)(C)c1ccc(-c2nnc(SCC3CCCCO3)n2-c2ccc(Cl)cc2)cc1 (stereo not drawn)	.	.	13.3	.	.	.	.
Cc1nn(-c2ccccc2)c(N2CCCC2)c1/C=C1\N=C(c2ccc(OC(C)C)cc2)OC1=O	1.6	6.8	-4.4	51.7*	5.1	16.9	6.4
Cc1ccc(NC(=O)Cc2ccc(F)cc2)c(S(=O)(=O)N2CCOCC2)c1	.	.	0.1	.	.	.	.
CCN(Cc1ccccc1)C(=O)c1cccc(S(=O)(=O)N2CCN(c3ccc(F)cc3)CC2)c1	11.2	3.1	-5.1	42.1*	2.6	38.8	0.1
CN=CC1=C(O)c2ccccc2C1=O	1.5	-1.6	-4.8	-22.2	5.5	.	.
O=C(NCCc1ccccc1)c1ccccc1SCC(=O)N1CCCC1	-2.9	4.0	-16.4	60.3*	-2.3	36.0	2.1
Cc1ccc(C(=O)CC(=O)c2ccccc2)cc1	-1.3	-3.6	-3.2	7.5	5.8	.	.
NS(=O)(=O)c1cccc(NC(=O)COC(=O)c2cc(Cl)ccc2[N+](=O)[O-])c1	-3.0	7.0	-1.1	-21.5	6.2	.	.
Cc1cc2cc(C(c3nnnn3Cc3ccco3)N3CCc4ccccc4C3)c(=O)[nH]c2cc1C (stereo not drawn)	3.1	-1.0	-3.2	40.9*	-0.7	23.6	10.4
Cc1ccc2nc(N(CCCN(C)C)C(=O)c3ccc(S(=O)(=O)N4CCc5ccccc5C4)cc3)sc2c1	6.5	4.7	1.2	53.0*	0.2	19.6	6.6
COc1ccc(NC(=O)COC(=O)c2ccc(F)cc2F)cc1	7.7	2.4	10.1	1.0	-0.1	.	.
CN(Cc1cn(CC2CCCCC2)nn1)S(=O)(=O)c1ccccc1Br	.	.	4.0	.	.	.	.
Cc1ccc(NC(=O)OCCCN2C(=O)CCC23CCC(C)CC3)cc1 (stereo not drawn)	.	.	-11.0	.	.	.	.
COCCN(C(=O)COC(=O)/C=C/c1ccc(C(F)(F)F)cc1)c1c(N)n(Cc2ccccc2)c(=O)[nH]c1=O	4.8	-1.0	-9.5	44.2*	-4.6	5.8	3.5
COc1ccc(S[C@]2(C(=O)N3CCCC3)CC(=O)N(C(=O)c3ccccc3)[C@@H]2c2ccc(OC)cc2)cc1	.	.	-18.5	.	.	.	.
Cc1ccccc1NC(=O)CN1C(=O)NC2(CCCCCCC2)C1=O	4.4	7.9	3.1	0.0	4.9	.	.
COC(=O)[C@]12C[C@H](CC(=O)N3CCCCC3)C(=O)N(CCC3=CCCCC3)C1=C[C@H](C1CCCC1)O[C@@H]2C	.	.	-6.0	.	.	.	.
COC(=O)[C@]12C[C@H](CC(=O)N3CCN(C(=O)C4CC4)CC3)C(=O)N(Cc3ccc4c(c3)OCO4)C1=C[C@H](C(C)C)O[C@@H]2C1CC1	.	.	6.1	.	.	.	.
CC(=O)c1ccc(OCCCC(=O)N2CCN(S(=O)(=O)c3ccc(C)cc3C)CC2)cc1	-6.3	2.8	10.1	40.5*	1.3	31.7	0.2
Cc1cc(C(=O)OCC(=O)NC2CCCCC2C)c2ccccc2n1 (stereo not drawn)	5.0	22.1	12.0	1.0	-0.7	.	.
COc1ccc(CCN(C)C(=O)c2cccc(S(=O)(=O)NCc3ccccc3)c2)cc1OC	-5.2	-4.2	-5.3	56.7*	12.3	37.7	5.5
SMILES	PAFAH1B2 inh	PAFAH2 inh	TDP2 absorb	Apaf1 inhib	PAFAH1B3 FP inh	Apaf-1 inh conf	Rh110 interf inh	others
CN(C)CCCN1c2ccccc2Sc2ccc(Cl)cc21	1.5	-1.1	3.8	42.5*	4.2	15.5	7.6
CC(C)CN(CC(C)C)C(=O)c1ccc2c(c1)NC(=O)C(C)(C)O2	.	.	0.0	.	.	.	.
COc1cccc(N2CCN(CC(=O)Nc3ccccc3C(=O)NCc3ccccc3)CC2)c1	-7.7	5.9	5.2	17.5	2.4	.	.
CCCCNc1c(-c2ccc(OC)c(SC(C)CC)c2)nc2cc(C)ccn12 (stereo not drawn)	7.8	2.1	-6.2	48.9*	9.1	17.8	9.1
CCN1CCN(CCc2nc3cc(NC(=O)COc4ccccc4)ccc3n2C)CC1	-0.9	3.1	-16.0	51.0*	4.4	26.2	4.0
C=CCNC(=O)c1c(N)n(-c2cccc(S(N)(=O)=O)c2)c2nc3ccccc3nc12	-0.3	17.5	-3.4	60.9*	-2.1	15.5	9.3
COC(C[C@H]1O[C@@H]1C(=O)[C@H](C)OCc1ccccc1)OC	1.6	-0.5	1.4	48.1*	8.6	1.2	0.9
COC(=O)[C@]12C[C@H](CC(=O)N3CCOCC3)C(=O)N(Cc3ccccc3)C1=C[C@H](C(C)(C)C)O[C@@H]2C	.	.	8.2	.	.	.	.
CN(C)CCCN(C(=O)c1ccc(S(=O)(=O)N2CCc3ccccc3C2)cc1)c1nc2ccc(F)cc2s1	1.4	-1.9	-0.5	70.3*	11.0	45.8*	5.1	Fluor interf inh=>100
CC[C@H](CO)Oc1cc(NCc2ccc(Cl)c(Cl)c2)c2ncn(C(C)C)c2c1	16.8	11.8	9.1	22.0	3.7	.	.
C[C@@H](CN1C2=NC[C@H](Cc3ccccc3)N2C[C@H]1Cc1ccc(O)cc1)NC(=O)CCC1CCCCC1	6.7	-5.5	-7.5	40.7*	10.3	11.7	9.2
Cc1ccccc1NC(=S)Nc1cccc2cnccc12	1.6	2.5	16.6	90.9*	9.6	9.3	1.5
COc1ccc(-c2nc(-c3ccc(NC(=O)c4ccncc4)cc3)no2)cc1OC	0.8	-18.7	.	9.2	-2.6	.	.
COc1cc(C(=O)OCC(=O)NC2CC2)cc(OC)c1OC	4.4	1.6	-1.9	-2.9	5.6	.	.
COC(=O)CSc1nnc(-c2ccc(NS(=O)(=O)c3ccc(C)c(C)c3)cc2)o1	.	.	5.2	.	.	.	.
CSc1ccc(CN(C)C(=O)CSCC(=O)Nc2cc(C)on2)cc1	3.7	-1.2	2.6	48.0*	5.4	36.1	-2.2
O=C(NC1CCCCN(Cc2ccc(Cl)cc2)C1=O)c1ccc(Cl)cc1Cl (stereo not drawn)	.	.	0.9	.	.	.	.
Cc1cccc(N2CCN(C(=O)c3cc4cc(F)ccc4[nH]3)CC2)c1C	1.3	-2.8	.	42.0*	-0.2	27.2	4.7
O=C(NCc1ccccc1)c1ccc2nc(-c3ccco3)c(-c3ccco3)nc2c1	14.8	29.4	18.8	65.0*	11.7	27.6	6.3
N/C(=N\OC(=O)c1ccc(Cl)cc1Cl)c1cccnc1	2.3	3.0	-5.4	76.2*	16.6	8.7	5.0
COC(=O)Cc1nnn2c1[C@@H](C)[C@@H](c1ccccc1Br)O[C@@H](C)C2	.	.	-3.2	.	.	.	.
COC(=O)[C@]12C[C@H](CC(=O)NCC3CCCCC3)C(=O)N(Cc3cccc4ccccc34)C1=C[C@H](C1CCCC1)O[C@@H]2C	.	.	-8.5	.	.	.	.
